Columns and labels:
[1] = Inhibition of envelope glycoprotein in HIV pseudotyped Zaire Ebolavirus infected in human A549 cells assessed as reduction in virus entry measured after 48 hrs by luciferase reporter gene assay; assay type: cell-based; settings: A549, 48 h
Summary of the method: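 A549 cells (5000/well, seeded 24 h prior) incubated 48 h with 3-fold serial compound dilutions premixed with HIV-backbone luciferase pseudovirions bearing EBOV GP. Entry quantified by luciferase signal, normalized to virus-alone cells. IC50 from logistic regression of dose-response curves.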

[2] = Cytotoxicity against human A549 cells assessed as reduction in cell viability by Celltiter-Glo assay; assay type: cell-based
Summary of the method: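 Low-passage A549 cells seeded at 5000/well 24 h ahead, then exposed for 48 h to 3-fold serial compound dilutions in fresh media without virus. Viability read by CellTiter-Glo luminescence and normalized to medium-only cells. CC50 from logistic regression fit of dose-response curves.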

[3] = system: envelope glycoprotein of Zaire Ebolavirus; assay: Selectivity index, ratio of CC50 for human A549 cells to IC50 for inhibition of envelope glycoprotein in HIV pseudotyped Zaire Ebolavirus infected in human A549 cells assessed as reduction in virus entry; assay type: toxicity, cell-based; settings: read-out: Ratio CC50/IC50
Summary of the method: (§1)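 IC50 wells also got HIV luciferase pseudovirions bearing MARV GP or EBOV GP, read by luciferase. CC50 wells got fresh media, read by CellTiter-Glo. Both values come from logistic dose-response fits, and the index is CC50 divided by IC50.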

[4] = system: envelope glycoprotein of Marburgvirus; assay: Selectivity index, ratio of CC50 for human A549 cells to IC50 for inhibition of envelope glycoprotein in HIV pseudotyped Marburgvirus infected in human A549 cells assessed as reduction in virus entry; assay type: toxicity, cell-based; settings: read-out: Ratio CC50/IC50; summary of the method: as §1

| Structure (SMILES) | IC50 [1] [µM] | CC50 [2] [µM] | selectivity ratio [3] | selectivity ratio [4] |
| --- | --- | --- | --- | --- |
| Cc1c(Cc2ccc(-c3ccccc3C#N)cc2)c(=O)oc2cc(OCC(O)CN3CCC(C(N)=O)CC3)ccc12 (stereo unspecified) | 1.8 | 33.2 | 17.5 | 18.2 |
| Cc1c(Cc2ccc(OC(F)(F)F)cc2)c(=O)oc2cc(OC[C@H](O)CN3CCC(C(N)=O)CC3)ccc12 | 0.9 | 52 | 55.7 | 36.3 |
| Cc1c(Cc2ccccc2)c(=O)oc2cc(OCC(CN3CCC(C(N)=O)CC3)Oc3ccccc3F)ccc12 (stereo unspecified) | 22.5 | 79.6 | 3.5 | 3.9 |
| Cc1c(Cc2ccc(-c3ccccc3)cc2)c(=O)oc2cc(OCC(O)CNc3nccs3)ccc12 (stereo unspecified) | 2.7 | 38.1 | 14.1 | 29.3 |
| Cc1c(Cc2ccc(F)cc2F)c(=O)oc2cc(OCC(O)CN3CCC(C(N)=O)CC3)ccc12 (stereo unspecified) | 1.2 | > 100 | > 81.1 | 23.6 |
| Cc1c(Cc2ccc(OC(F)(F)F)cc2)c(=O)oc2cc(OCC(O)CNCCc3ccncc3)ccc12 (stereo unspecified) | 2.2 | 14.3 | 6.6 | 10.7 |
| Cc1c(Cc2ccc(-c3ccc(Cl)cc3)cc2)c(=O)oc2cc(OCC(O)CN3CCC(C(N)=O)CC3)ccc12 (stereo unspecified) | 1.4 | 32.9 | 22.9 | 31.8 |
| COc1ccc(OC(COc2ccc3c(C)c(Cc4ccccc4)c(=O)oc3c2)CN2CCC(C(N)=O)CC2)cc1 (stereo unspecified) | 10.5 | 94.9 | 9.1 | 11.9 |
| Cc1cc(F)ccc1Cc1c(C)c2ccc(OCC(O)CN3CCC(C(N)=O)CC3)cc2oc1=O (stereo unspecified) | 1.2 | > 100 | > 81.1 | 33.3 |
| Cc1c(Cc2ccccc2)c(=O)oc2cc(OCC(CN3CCC(C(N)=O)CC3)Oc3ccc([N+](=O)[O-])cc3)ccc12 (stereo unspecified) | 16 | 94.8 | 5.9 | 11.5 |
| Cc1c(Cc2ccccc2C(F)(F)F)c(=O)oc2cc(OCC(O)CN3CCC(C(N)=O)CC3)ccc12 (stereo unspecified) | 1.6 | > 100 | > 63.8 | 33 |
| Cc1c(Cc2ccccc2)c(=O)oc2cc(OCCCNc3nccs3)ccc12 | 18 | 50.1 | 2.8 | 3.1 |
| NC(=O)C1CCN(CC(O)COc2ccc3c(C4CC4)cc(=O)oc3c2)CC1 (stereo unspecified) | 17.7 | > 100 | > 5.7 | 3 |
| Cc1c(Cc2ccc(OC(F)(F)F)cc2)c(=O)oc2cc(OC[C@@H](O)CN3CCC(C(N)=O)CC3)ccc12 | 0.7 | 64.9 | 92.6 | 46.3 |
| Cc1c(Cc2ccc(-c3ccc(F)cc3)cc2)c(=O)oc2cc(OCC(O)CN3CCC(C(N)=O)CC3)ccc12 (stereo unspecified) | 1.5 | 19.3 | 13.1 | 18.1 |
| Cc1c(Cc2ccc(Cl)cc2)c(=O)oc2cc(OCC(O)CN3CCC(C(N)=O)CC3)ccc12 (stereo unspecified) | 2.5 | 40 | 16.3 | 13.8 |
| Cc1c(Cc2ccc(F)cc2Cl)c(=O)oc2cc(OCC(O)CN3CCC(C(N)=O)CC3)ccc12 (stereo unspecified) | 3.1 | 90.8 | 29 | 7.7 |

| Structure (SMILES) | IC50 [1] [µM] | CC50 [2] [µM] | selectivity ratio [3] | selectivity ratio [4] |
| --- | --- | --- | --- | --- |
| Cc1c(Cc2ccc(C(F)(F)F)cc2)c(=O)oc2cc(OCC(O)CN3CCC(C(N)=O)CC3)ccc12 (stereo unspecified) | 1.1 | 89.3 | 78.8 | 83.7 |
| Cc1noc(C)c1-c1ccc(Cc2c(C)c3ccc(OCC(O)CN4CCC(C(N)=O)CC4)cc3oc2=O)cc1 (stereo unspecified) | 5.2 | 36.9 | 7.1 | 11.4 |
| Cc1c(Cc2ccc(-c3ccc(C(F)(F)F)cc3)cc2)c(=O)oc2cc(OCC(O)CN3CCC(C(N)=O)CC3)ccc12 (stereo unspecified) | 1.2 | > 100 | > 85.7 | 76.9 |
| Cc1c(Cc2cccc3ccccc23)c(=O)oc2cc(OCC(O)CN3CCC(C(N)=O)CC3)ccc12 (stereo unspecified) | 1.5 | 42.4 | 28.5 | 36.6 |
| Cc1c(Cc2cccc(F)c2)c(=O)oc2cc(OCC(O)CN3CCC(C(N)=O)CC3)ccc12 (stereo unspecified) | 1.6 | 53.3 | 34 | 22.5 |
| Cc1c(Cc2ccc(OC(F)(F)F)cc2)c(=O)oc2cc(OCC(O)CN3CCC(C(N)=O)CC3)ccc12 (stereo unspecified) | 0.5 | 68.2 | 136 | 56.8 |
| Cc1c(Cc2ccc(-c3ccc(C#N)c(F)c3)cc2)c(=O)oc2cc(OCC(O)CN3CCC(C(N)=O)CC3)ccc12 (stereo unspecified) | 3.5 | 29.1 | 8.2 | 12.8 |
| Cc1c(Cc2ccc(-c3ccccc3)cc2)c(=O)oc2cc(OCC(O)CN3CCC(C(N)=O)CC3)ccc12 (stereo unspecified) | 0.7 | > 100 | > 143 | 111 |
| NC(=O)C1CCN(CC(O)COc2ccc3c(C4CC4)c(Cc4ccccc4)c(=O)oc3c2)CC1 (stereo unspecified) | 9.4 | > 100 | > 10.6 | 15.3 |
| Cc1c(Cc2ccc(Br)cc2)c(=O)oc2cc(OCC(O)CN3CCC(C(N)=O)CC3)ccc12 (stereo unspecified) | 0.9 | > 100 | > 111 | 85.7 |
| COC(CNCCc1ccncc1)COc1ccc2c(C)c(Cc3ccccc3)c(=O)oc2c1 (stereo unspecified) | 2.8 | 16.6 | 5.9 | 9.6 |
| Cc1c(Cc2ccccc2)c(=O)oc2cc(OCC(CN3CCC(C(N)=O)CC3)Oc3ccc(F)cc3)ccc12 (stereo unspecified) | 10.4 | 66.4 | 6.4 | 5.5 |
| Cc1c(Cc2ccc(OC(F)(F)F)cc2)c(=O)oc2cc(OCC(O)CNc3nccs3)ccc12 (stereo unspecified) | 1.5 | 99 | 66 | 82.5 |
| COC(=O)c1ccc(Cc2c(C)c3ccc(OCC(O)CN4CCC(C(N)=O)CC4)cc3oc2=O)cc1 (stereo unspecified) | 7.5 | > 100 | > 13.3 | 11 |
| NC(=O)C1CCN(CC(O)COc2ccc3c(-c4ccccc4)c(Cc4ccccc4)c(=O)oc3c2)CC1 (stereo unspecified) | 2.9 | 25.2 | 8.6 | 11.6 |
| COc1ccc(Cc2c(C)c3ccc(OCC(O)CN4CCC(C(N)=O)CC4)cc3oc2=O)c(Br)c1 (stereo unspecified) | 2.5 | 44.4 | 18 | 8.6 |
| Cc1c(Cc2ccc(-c3ccc(C=O)c(F)c3)cc2)c(=O)oc2cc(OCC(O)CN3CCC(C(N)=O)CC3)ccc12 (stereo unspecified) | 10.9 | 62.4 | 5.7 | 11.9 |
